Screens (PubChem)
T cruzi repl = T. cruzi replication inhibition; T. cruzi beta-gal in NIH3T3, luminescence, 90 h; inhibition, % (concentration not given with the values); actives 1.4% (n = 300,000); AID 1885;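 active means mean inhibition across valid replicates above about 55%, limit read from the data; inconclusive means mean below that limit but half or more replicates reach it; inactive means mean below it, under half of replicates reach it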;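 further: signal also drops with host cell toxicity which is not excluded here; 0% = plate median of DMSO wells and 100% = zero luminescence signal; higher percent means less beta-gal luminescence so fewer parasites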
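System – NIH/3T3 host cells with β-galactosidase reporter T. cruzi · Doses – single 50 nL compound addition per well in DMSO · Reagent – 5000 T. cruzi trypomastigotes/well · Medium – Low-serum DMEM with 2% FBS · Timing – ≥90 h infection period, 3 h prior cell attachment · Evaluation – parasite load inhibition, % · Technique – GalScreen luminescence, 60 min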
SKKanGAS inh = SKKanGAS growth inhibition; S. pyogenes SKKanGAS, kanamycin growth, BacTiter-Glo, 6 h; inhibition, % at 7.5 µM; actives 1.3% (n = 300,000); AID 1662;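 active means mean replicate score, as percent of positive control median, at least 50; inconclusive means mean below 50 but one replicate at or above 50; inactive means mean and every replicate below 50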;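 further: strain carries kanamycin resistance gene driven by streptokinase promoter and grows in 40 µg/ml kanamycin; loss of luminescence reflects streptokinase promoter inhibition or plain growth inhibition; 0% = median of DMSO wells and 100% = positive control at its reference dose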
CSC inhib = blocks cancer stem cells | inhibition, % at 7.5 µM | actives 1.1% (n = 300,000) | cancer stem cell-like cells viability, luminescence; in the data active means inhibition above about 75%; inconclusive means no clear call, values can overlap the other calls; tested in HMLE shEcad cells
Beta cell apopt = blocks beta cell apoptosis | protection from apoptosis, % (test concentration not listed) | INS-1E cytokine-induced death, ATP luminescence, 48 h; percent of positive-control rescue, neutral wells zero | actives 0.8% (n = 300,000) | AID 435005;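 active means Every replicate reaches about 75%, or at least half do and their mean reaches it too, limit read from the data; inconclusive means At least half of replicates reach the limit but their mean does not; inactive means Under half of replicates reach the limit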;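 further: 0% = cytokine-treated negative control wells and 100% = positive control rescue; higher means more ATP so stronger rescue from cytokine killing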
Mdm2 MdmX PPI = disrupts the human Mdm2-MdmX interaction; actives 3% (n = 330,000); inhibition, % at 8 µM; SaOS-2 split-luciferase Mdm2/MdmX complementation, luminescence;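 active means inhibition of at least 50% at 8 µM in the primary screen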
Lmaj promast = reduces viability of Leishmania major promastigotes; resazurin fluorescence viability; inhibition, % at 10 µM; actives 9% (n = 200,000); in the data active means inhibition above about 50%;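 further: promastigotes grown with compound for 44 hours at 28 °C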
Mdm2-MdmX conf = confirmation of human Mdm2/MdmX interaction inhibitors | shares compounds with Mdm2 MdmX PPI | Mdm2-MdmX binding, luminescent assay | inhibition, % at 8 µM | actives 55% (n = 10,000) | AID 489028; in the data active means inhibition above about 40%
Full FLuc ctr = counter-screen for Mdm2/MdmX inhibitors: full-length luciferase; shares compounds with Mdm2 MdmX PPI; SaOS-2 full-length luciferase counterscreen, luminescence; inhibition, % at 8 µM; actives 77% (n = 6,200);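 active means mean inhibition at 8 µM reaching about 37%, which flags the compound as non-specific, limit read from the data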;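 further: p53-null SaOS-2 cells with luciferase driven by a doxycycline-inducible promoter; compound on cells about two nights before reading with doxycycline added after day one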
The depositor's hits bear a star. Compounds with a hit are over-represented: about 9.4% of the library has one in this group of screens.

`Cn1cccc1/C=C1\SC(=Nc2ccc(O)cc2)NC1=O` gave T cruzi repl 23.2, SKKanGAS inh 11.5, CSC inhib 61.3, Beta cell apopt 18.1, Mdm2 MdmX PPI 67.6*, Mdm2-MdmX conf 62.0* and Full FLuc ctr 159.9*.
For CCOC(=O)c1ccc(-c2c(-c3cc(OC)c(OC)c(OC)c3)noc2C)cc1F the results were T cruzi repl 26.9, SKKanGAS inh 0.5, CSC inhib 68.2, Beta cell apopt 0.9, Mdm2 MdmX PPI 62.2*, Mdm2-MdmX conf 52.2* and Full FLuc ctr 88.6*.
For COc1cc(OC)c(NC(=O)C(=O)CC(=O)c2ccc(C)cc2C)cc1Cl the results were T cruzi repl 34.4, SKKanGAS inh 37.4, CSC inhib 26.8, Beta cell apopt -9.5, Mdm2 MdmX PPI 51.5*, Lmaj promast 100.0*, Mdm2-MdmX conf 29.2 and Full FLuc ctr 81.3*.
`COc1ccc(NC(=O)c2cc3c(Cl)nc4ccccc4c3s2)cc1OC` gave T cruzi repl 19.7, SKKanGAS inh 9.2, CSC inhib 49.5, Beta cell apopt 33.7, Mdm2 MdmX PPI -2.7 and Lmaj promast -3.9.
For Cc1cccc(C)c1NS(=O)(=O)c1ccc(NC(=O)c2ccc(Cl)c([N+](=O)[O-])c2)cc1 the results were T cruzi repl 33.3, SKKanGAS inh 10.6, CSC inhib 103.1*, Beta cell apopt 0.2, Mdm2 MdmX PPI 98.5*, Lmaj promast 1.6, Mdm2-MdmX conf 68.7* and Full FLuc ctr 58.7*.
NCCCCCC(=O)N/N=C/c1coc2ccccc2c1=O was read as T cruzi repl -25.1, SKKanGAS inh -1.4, CSC inhib -6.3, Beta cell apopt -3.7 and Mdm2 MdmX PPI 0.2.
`Cn1c(=O)[nH]c(=O)c2c1nc(Br)n2CCCSc1nc2ccccc2o1` gave T cruzi repl 62.8*, SKKanGAS inh -9.9, Beta cell apopt 1.8, Mdm2 MdmX PPI 65.1*, Lmaj promast 6.9, Mdm2-MdmX conf 56.2* and Full FLuc ctr 97.6*.
`CCn1c(=O)c2cc(C(=O)Nc3ccccc3OC)sc2c2ccccc21` gave T cruzi repl 30.8, SKKanGAS inh 15.4, CSC inhib 23.8, Beta cell apopt 4.9, Mdm2 MdmX PPI 61.4*, Mdm2-MdmX conf 35.8 and Full FLuc ctr 73.0*.
Screening COc1ccc(NS(=O)(=O)c2ccc3c(c2)N(C(C)=O)CC(C)S3)c(OC)c1 (centres undefined) returned T cruzi repl 2.6, SKKanGAS inh 1.4, CSC inhib -14.7, Beta cell apopt 3.9 and Mdm2 MdmX PPI -8.1.
`C[C@@H](NCCc1ccc(O)cc1)[C@@H](O)c1ccc(O)cc1` gave T cruzi repl -22.0, SKKanGAS inh -7.5, CSC inhib -14.3, Beta cell apopt -2.1 and Mdm2 MdmX PPI -9.9.
For O=C(CSc1nc(-c2ccco2)cc(C(F)(F)F)n1)NCCN1CCOCC1 the results were T cruzi repl -0.8, SKKanGAS inh 1.4, CSC inhib -24.1, Beta cell apopt -1.1, Mdm2 MdmX PPI -12.6 and Lmaj promast -2.0.
CCc1ccc(NC(=O)c2ccc(F)c(S(=O)(=O)NCC3COc4ccccc4O3)c2)cc1 (centres undefined) was read as T cruzi repl 6.9, SKKanGAS inh 49.7*, CSC inhib 2.7, Beta cell apopt 32.9, Mdm2 MdmX PPI 55.6*, Lmaj promast 4.2, Mdm2-MdmX conf 40.0* and Full FLuc ctr 55.1*.
For COc1ccc(C/C(C)=N/NS(=O)(=O)c2ccc(Br)cc2)cc1 the results were T cruzi repl -6.5, SKKanGAS inh -16.7, Beta cell apopt -5.4, Mdm2 MdmX PPI -19.3 and Lmaj promast 2.8.
CCC(C)n1c(=O)c(C(=O)Nc2ccccc2S(N)(=O)=O)c(O)c2ccccc21 (centres undefined) was read as T cruzi repl -4.3, SKKanGAS inh 41.7, CSC inhib -1.7, Beta cell apopt -3.2, Mdm2 MdmX PPI 57.1*, Lmaj promast -7.7, Mdm2-MdmX conf 55.5* and Full FLuc ctr 30.8.
Screening COc1cc(-c2cc(C(=O)NCc3ccco3)c3ccccc3n2)cc(OC)c1OC returned T cruzi repl -8.7, SKKanGAS inh -1.7, CSC inhib -7.3 and Mdm2 MdmX PPI 17.2.
